Data published in ChEMBL document CHEMBL1817648, “Synthesis and in vitro antibacterial activity of a series of novel gatifloxacin derivatives” (Eur J Med Chem, 2011).
In brackets after ≈: the same amount, converted by molar mass.

Tests used:
[1] = Cytotoxicity against african green monkey Vero cells after 72 hrs by MTT assay; assay type: cell-based; conditions: chlorocebus sabaeus
In short: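 Vero cells were kept in Minimum Essential Medium with Earle's salts plus 10% fetal bovine serum at 37 °C under 5% CO₂. Cells were seeded at 1 × 10⁴ per well and allowed to recover 24 h. Medium was then replaced with assay medium containing compound or no drug, and cells were exposed for 72 h. CC₅₀ is the 50% cellular cytotoxic concentration.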

Staphylococcus aureus [2] = experiment: Antibacterial activity against Staphylococcus aureus ATCC 25923 after 18 to 24 hrs by NCCLS M100-S11 two fold serial dilution method; assay type: functional; conditions: ATCC25923
Staphylococcus aureus [3] = experiment: Antibacterial activity against methicillin-resistant Staphylococcus aureus 08-1 after 18 to 24 hrs by NCCLS M100-S11 two fold serial dilution method; assay type: functional
In short: (§1)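 Two-fold serial dilution in agar medium. MIC read as the lowest concentration giving complete inhibition of bacterial growth after incubation at 35 °C for 18–24 h.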

Staphylococcus aureus [4] = experiment: Antibacterial activity against methicillin-sensitive Staphylococcus aureus 08-1 after 18 to 24 hrs by NCCLS M100-S11 two fold serial dilution method; assay type: functional
[5] = system: Staphylococcus epidermidis; experiment: Antibacterial activity against methicillin-resistant Staphylococcus epidermidis 09-4 after 18 to 24 hrs by NCCLS M100-S11 two fold serial dilution method; assay type: functional; in short: as §1
[6] = system: Staphylococcus epidermidis; experiment: Antibacterial activity against methicillin-sensitive Staphylococcus epidermidis 09-3 after 18 to 24 hrs by NCCLS M100-S11 two fold serial dilution method; assay type: functional; in short: as §1
[7] = system: Staphylococcus epidermidis; experiment: Antibacterial activity against methicillin-sensitive Staphylococcus epidermidis 09-6 after 18 to 24 hrs by NCCLS M100-S11 two fold serial dilution method; assay type: functional; in short: as §1
Streptococcus pneumoniae [8] = experiment: Antibacterial activity against Streptococcus pneumoniae 08-2 after 18 to 24 hrs by NCCLS M100-S11 two fold serial dilution method; assay type: functional
Streptococcus pneumoniae [9] = experiment: Antibacterial activity against Streptococcus pneumoniae 08-4 after 18 to 24 hrs by NCCLS M100-S11 two fold serial dilution method; assay type: functional
Enterococcus faecium [10] = experiment: Antibacterial activity against Enterococcus faecium 08-2 after 18 to 24 hrs by NCCLS M100-S11 two fold serial dilution method; assay type: functional
Enterococcus faecium [11] = experiment: Antibacterial activity against Enterococcus faecium 08-7 after 18 to 24 hrs by NCCLS M100-S11 two fold serial dilution method; assay type: functional
Enterococcus faecalis [12] = experiment: Antibacterial activity against Enterococcus faecalis 08-10 after 18 to 24 hrs by NCCLS M100-S11 two fold serial dilution method; assay type: functional
Enterococcus faecalis [13] = experiment: Antibacterial activity against Enterococcus faecalis 08-12 after 18 to 24 hrs by NCCLS M100-S11 two fold serial dilution method; assay type: functional
Escherichia coli [14] = experiment: Antibacterial activity against Escherichia coli ATCC 25922 after 18 to 24 hrs by NCCLS M100-S11 two fold serial dilution method; assay type: functional; conditions: ATCC25922
Escherichia coli [15] = experiment: Antibacterial activity against Escherichia coli 08-21 after 18 to 24 hrs by NCCLS M100-S11 two fold serial dilution method; assay type: functional
Escherichia coli [16] = experiment: Antibacterial activity against Escherichia coli 08-22 after 18 to 24 hrs by NCCLS M100-S11 two fold serial dilution method; assay type: functional
Klebsiella pneumoniae [17] = experiment: Antibacterial activity against Klebsiella pneumoniae 09-22 after 18 to 24 hrs by NCCLS M100-S11 two fold serial dilution method; assay type: functional
Pseudomonas aeruginosa [18] = experiment: Antibacterial activity against Pseudomonas aeruginosa ATCC 27853 after 18 to 24 hrs by NCCLS M100-S11 two fold serial dilution method; assay type: functional
Pseudomonas aeruginosa [19] = experiment: Antibacterial activity against Pseudomonas aeruginosa 09-32 after 18 to 24 hrs by NCCLS M100-S11 two fold serial dilution method; assay type: functional
Pseudomonas aeruginosa [20] = experiment: Antibacterial activity against Pseudomonas aeruginosa 09-33 after 18 to 24 hrs by NCCLS M100-S11 two fold serial dilution method; assay type: functional
Pseudomonas aeruginosa [21] = experiment: Antibacterial activity against Pseudomonas aeruginosa 09-34 after 18 to 24 hrs by NCCLS M100-S11 two fold serial dilution method; assay type: functional
Klebsiella pneumoniae [22] = experiment: Antibacterial activity against Klebsiella pneumoniae 09-23 after 18 to 24 hrs by NCCLS M100-S11 two fold serial dilution method; assay type: functional

`COC(=O)CCN1CCN(c2c(F)cc3c(=O)c(C(=O)O)cn(C4CC4)c3c2OC)CC1C` (stereo unspecified) showed a CC50 at 72 h [1] of over 1000 µg/mL, an MIC (Staphylococcus aureus [2]) of 8 µg/mL (≈ 17.3 µM) and an MIC (Staphylococcus aureus [3]) of 4 µg/mL (≈ 8.67 µM). The MIC (Staphylococcus aureus [4]) was 4 µg/mL (≈ 8.67 µM), the MIC [5] was over 128 µg/mL and the MIC [6] was over 128 µg/mL. For the same molecule, the MIC [7] was over 128 µg/mL, the MIC (Streptococcus pneumoniae [8]) was over 128 µg/mL and the MIC (Streptococcus pneumoniae [9]) was over 128 µg/mL. For the same molecule, the MIC (Enterococcus faecium [10]) was over 128 µg/mL, the MIC (Enterococcus faecium [11]) was over 128 µg/mL and the MIC (Enterococcus faecalis [12]) was over 128 µg/mL. It also gave an MIC (Enterococcus faecalis [13]) of over 128 µg/mL, an MIC (Escherichia coli [14]) of over 128 µg/mL and an MIC (Escherichia coli [15]) of over 128 µg/mL. For the same molecule, the MIC (Escherichia coli [16]) was over 128 µg/mL, the MIC (Klebsiella pneumoniae [17]) was over 128 µg/mL and the MIC (Pseudomonas aeruginosa [18]) was over 128 µg/mL. The MIC (Pseudomonas aeruginosa [19]) was over 128 µg/mL, the MIC (Pseudomonas aeruginosa [20]) was over 128 µg/mL and the MIC (Pseudomonas aeruginosa [21]) was over 128 µg/mL. For the same molecule, the MIC (Klebsiella pneumoniae [22]) was over 128 µg/mL.
Molecule `CCO/N=C(\C)CCN1CCN(c2c(F)cc3c(=O)c(C(=O)O)cn(C4CC4)c3c2OC)CC1C` (stereo unspecified) has a CC50 at 72 h [1] of 88.4 µg/mL (≈ 181 µM), an MIC (Staphylococcus aureus [2]) of 64 µg/mL (≈ 131 µM) and an MIC (Staphylococcus aureus [3]) of 16 µg/mL (≈ 32.7 µM). For the same molecule, the MIC (Staphylococcus aureus [4]) was 128 µg/mL (≈ 262 µM), the MIC [5] was 0.5 µg/mL (≈ 1.02 µM) and the MIC [6] was 0.5 µg/mL (≈ 1.02 µM). The MIC [7] was 0.5 µg/mL (≈ 1.02 µM), the MIC (Streptococcus pneumoniae [8]) was 128 µg/mL (≈ 262 µM) and the MIC (Streptococcus pneumoniae [9]) was over 128 µg/mL. For the same molecule, the MIC (Enterococcus faecium [10]) was over 128 µg/mL, the MIC (Enterococcus faecium [11]) was over 128 µg/mL and the MIC (Enterococcus faecalis [12]) was over 128 µg/mL. It also gave an MIC (Enterococcus faecalis [13]) of over 128 µg/mL, an MIC (Escherichia coli [14]) of over 128 µg/mL and an MIC (Escherichia coli [15]) of over 128 µg/mL. For the same molecule, the MIC (Escherichia coli [16]) was over 128 µg/mL, the MIC (Klebsiella pneumoniae [17]) was 128 µg/mL (≈ 262 µM) and the MIC (Pseudomonas aeruginosa [18]) was over 128 µg/mL. For the same molecule, the MIC (Pseudomonas aeruginosa [19]) was 128 µg/mL (≈ 262 µM), the MIC (Pseudomonas aeruginosa [20]) was over 128 µg/mL and the MIC (Pseudomonas aeruginosa [21]) was over 128 µg/mL. For the same molecule, the MIC (Klebsiella pneumoniae [22]) was over 128 µg/mL.
For `COc1c(N2CCN(C/C(C)=N/O)C(C)C2)c(F)cc2c(=O)c(C(=O)O)cn(C3CC3)c12` (stereo unspecified), the CC50 at 72 h [1] was 177 µg/mL (≈ 396 µM), the MIC (Staphylococcus aureus [2]) was 0.25 µg/mL (≈ 0.56 µM) and the MIC (Staphylococcus aureus [3]) was over 128 µg/mL. For the same molecule, the MIC (Staphylococcus aureus [4]) was 0.25 µg/mL (≈ 0.56 µM), the MIC [5] was 0.25 µg/mL (≈ 0.56 µM) and the MIC [6] was 0.25 µg/mL (≈ 0.56 µM). For the same molecule, the MIC [7] was 0.25 µg/mL (≈ 0.56 µM), the MIC (Streptococcus pneumoniae [8]) was 128 µg/mL (≈ 287 µM) and the MIC (Streptococcus pneumoniae [9]) was 0.25 µg/mL (≈ 0.56 µM). The MIC (Enterococcus faecium [10]) was over 128 µg/mL, the MIC (Enterococcus faecium [11]) was over 128 µg/mL and the MIC (Enterococcus faecalis [12]) was over 128 µg/mL. It also gave an MIC (Enterococcus faecalis [13]) of over 128 µg/mL, an MIC (Escherichia coli [14]) of 128 µg/mL (≈ 287 µM) and an MIC (Escherichia coli [15]) of over 128 µg/mL. The MIC (Escherichia coli [16]) was over 128 µg/mL, the MIC (Klebsiella pneumoniae [17]) was over 128 µg/mL and the MIC (Pseudomonas aeruginosa [18]) was 32 µg/mL (≈ 71.7 µM). The MIC (Pseudomonas aeruginosa [19]) was 32 µg/mL (≈ 71.7 µM), the MIC (Pseudomonas aeruginosa [20]) was over 128 µg/mL and the MIC (Pseudomonas aeruginosa [21]) was over 128 µg/mL. For the same molecule, the MIC (Klebsiella pneumoniae [22]) was over 128 µg/mL.
